We go through four compounds from article PMC3367325 (Journal of Natural Products, 2012).

Where two headings read alike, the source gives them in different places. Peptide text beside a SMILES is read from it. * marks the point of attachment. Cbz = O=C(OCc1ccccc1)*

Series [1] relates to alpha(2B) adrenoceptor. Particulars: cited from earlier work.
Series [2] addresses T1, human 20S proteasome (CT-L activity) (Homo sapiens, UniProt P28074).
For series [3], the target named is T1, human 20S proteasome (CT-L activity). The series is described as follows: IC50 pre- and post-centrifugation of palau’amine in reaction buffer. The class given is biochemical. Particulars: 15,000g for 30 min, supernatant. The essentials: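 Test compound in reaction buffer was spun at 15000g for 30 min, and the IC50 was compared with that of unspun material. CT-L assay: 1 nM purified human 20S proteasome in 50 mM Tris-HCl pH 7.5 with 0.03% SDS and Suc-LLVY-AMC at its Km, at 37 °C. AMC fluorescence (ex 380/em 460 nm) was read each minute for 30 min, and the maximal rate gave activity.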

For series [4] the following is noted: pH of greater than seven; has been reported, no reference given; cited from earlier work.
Series [5] in a line: Aggregation assay. The class given is physicochemical. Particulars: 1 to 10 µM.
The test system of series [6] is HeLa cells. The series is described as follows: Accumulation of ubiquitinylated proteins, confocal microscopy. The class given is cell-based, human. Particulars: 1.0 µM, 2 h, versus vehicle, p =0.001.
In series [7] the target is human 20S proteasome (T-L activity) (Homo sapiens, UniProt Q99436). The series is described as follows: Tryptic-like. Format: biochemical. Conditions: purified human 20S proteasome.
For series [8], the target named is T1, human 20S proteasome (CT-L activity). The series is described as follows: Chymotryptic-like. Format: biochemical. Conditions: purified human 20S proteasome.

In the case of `NC1=N[C@]23CCCN2C(=O)c2cc(Br)c(Br)n2[C@@H]3N1` (racemic) [(±) -2, ±-dibromophakellin], the “Activity against the alpha(2B) adrenoceptor” value in series [1] is “agonist activity”.
On to `CC(C)C[C@@H](C=O)NC(=O)[C@H](CC(C)C)NC(=O)[C@H](CC(C)C)NC(=O)OCc1ccccc1` [MG-132, reference compound] (Cbz-Leu-Leu-Leu-aldehyde), for which, in series [2], the “CT-L proteolytic activity of 20S proteasome post-washing” value is listed as “almost completely restored” and the “CT-L proteolytic activity of 20S proteasome pre-washing” value is on record as “completely abrogated”.
`NC[C@@H]1[C@H]2CN3C(=O)c4cccn4[C@@H]4NC(N)=N[C@@]43[C@@H]2[C@]2(N=C(N)N[C@H]2O)[C@H]1Cl.O=C(O)C(F)(F)F` (racemic) [(±) - 1, palau’amine]: in series [3], the “Change in CT-L IC50 post-centrifugation versus pre-centrifugation” value is on record as “no significant change”. For the same compound, the “Stability at pH greater than seven (reported)” value in series [4] is given as “unstable”. Further, in series [5], the Formation of aggregates result is given as “not to form aggregates”. Moreover, in series [6], the “Accumulation of ubiquitinylated proteins (ubiquitin-Alexa 546 red fluorescence)” value was “robust increase”. In series [7], the “Effect on T-L activity of the proteasome” value is “did not affect”. Moreover, the “CT-L proteolytic activity of 20S proteasome pre-washing” value in series [2] (1 µM MG-132, 1 µM epoxomicin, 10 µM palau’amine, 1 nM 20S) is “complete abrogation”. The “Binding mechanism to the 20S proteasome” value in series [2] (kinetic analysis and washing experiments) is “irreversible-type”. In addition, in series [2] (washed with 500 volumes of reaction buffer), the “CT-L proteolytic activity of 20S proteasome post-washing” value was “complete abrogation”.
For the compound `O=c1c2cc(Br)c(Br)n2cc2n1CCC2` [compound 4], the “Inhibition of the proteasome (all activities)” value in series [8] was “devoid of all activity”.
